ChEMBL document CHEMBL2169800 (J Med Chem, 2012)

Columns and labels:
[1] = biological target: T1, Prostaglandin G/H synthase 1 (Ovis aries, UniProt P05979); experiment: Inhibition of ovine COX1 pre-incubated for 10 mins before arachidonic acid substrate addition by enzyme immunoassay
T1 sequence (P05979 whole entry): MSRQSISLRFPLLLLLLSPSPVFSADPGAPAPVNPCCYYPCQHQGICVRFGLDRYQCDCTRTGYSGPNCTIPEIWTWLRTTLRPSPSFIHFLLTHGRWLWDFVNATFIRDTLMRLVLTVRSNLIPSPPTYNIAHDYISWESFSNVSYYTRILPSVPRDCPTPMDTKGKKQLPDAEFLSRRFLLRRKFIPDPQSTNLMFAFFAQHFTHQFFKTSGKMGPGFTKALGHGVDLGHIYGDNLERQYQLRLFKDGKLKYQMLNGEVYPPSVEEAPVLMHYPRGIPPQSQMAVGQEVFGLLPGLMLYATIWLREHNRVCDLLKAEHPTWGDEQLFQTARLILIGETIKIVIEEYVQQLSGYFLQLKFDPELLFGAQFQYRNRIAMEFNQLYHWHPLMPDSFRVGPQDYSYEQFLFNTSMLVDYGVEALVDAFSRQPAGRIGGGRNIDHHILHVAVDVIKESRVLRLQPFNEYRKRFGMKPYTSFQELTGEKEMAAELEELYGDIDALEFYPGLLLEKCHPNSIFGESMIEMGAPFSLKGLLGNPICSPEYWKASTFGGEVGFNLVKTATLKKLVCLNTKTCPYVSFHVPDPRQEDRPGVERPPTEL
In short: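 Ovine COX-1 pre-incubated with inhibitor for 10 min at 37 °C, then 5 μM arachidonic acid for 2 min at 37 °C. Stopped with HCl; PGH2 reduced to PGF2α with SnCl2 and measured by competitive EIA (PG antibody, PG-acetylcholinesterase conjugate), absorbance at 412 nm.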

[2] = biological target: T2, Prostaglandin G/H synthase 2 (Homo sapiens, UniProt P35354); experiment: Inhibition of human COX2 pre-incubated for 10 mins before substrate addition by enzyme immunoassay
T2 sequence (P35354 whole entry): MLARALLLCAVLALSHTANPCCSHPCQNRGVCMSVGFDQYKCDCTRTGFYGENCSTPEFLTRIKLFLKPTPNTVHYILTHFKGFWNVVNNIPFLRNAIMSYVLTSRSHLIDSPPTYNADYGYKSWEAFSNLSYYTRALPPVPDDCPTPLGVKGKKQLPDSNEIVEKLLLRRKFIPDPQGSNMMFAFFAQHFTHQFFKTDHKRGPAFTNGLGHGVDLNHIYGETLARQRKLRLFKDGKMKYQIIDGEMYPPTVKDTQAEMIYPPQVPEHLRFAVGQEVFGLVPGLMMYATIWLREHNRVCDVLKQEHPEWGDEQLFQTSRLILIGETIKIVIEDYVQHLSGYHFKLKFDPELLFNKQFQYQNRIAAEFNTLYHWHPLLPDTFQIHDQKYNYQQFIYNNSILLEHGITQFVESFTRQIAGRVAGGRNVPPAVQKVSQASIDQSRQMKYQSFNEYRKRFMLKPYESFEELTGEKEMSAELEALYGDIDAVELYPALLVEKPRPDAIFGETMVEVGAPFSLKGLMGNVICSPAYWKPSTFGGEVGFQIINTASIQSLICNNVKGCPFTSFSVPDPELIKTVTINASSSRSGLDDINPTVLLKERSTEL

[3] = biological target: T3, Fatty-acid amide hydrolase 1 (Rattus norvegicus, UniProt P97612); experiment: Inhibition of FAAH in rat brain homogenates pre-incubated for 10 mins before addition of [3H]anandamide and [3H]AEA substrates for 30 mins by liquid scintillation counting; assay type: tissue-based
T3 sequence (P97612 whole entry): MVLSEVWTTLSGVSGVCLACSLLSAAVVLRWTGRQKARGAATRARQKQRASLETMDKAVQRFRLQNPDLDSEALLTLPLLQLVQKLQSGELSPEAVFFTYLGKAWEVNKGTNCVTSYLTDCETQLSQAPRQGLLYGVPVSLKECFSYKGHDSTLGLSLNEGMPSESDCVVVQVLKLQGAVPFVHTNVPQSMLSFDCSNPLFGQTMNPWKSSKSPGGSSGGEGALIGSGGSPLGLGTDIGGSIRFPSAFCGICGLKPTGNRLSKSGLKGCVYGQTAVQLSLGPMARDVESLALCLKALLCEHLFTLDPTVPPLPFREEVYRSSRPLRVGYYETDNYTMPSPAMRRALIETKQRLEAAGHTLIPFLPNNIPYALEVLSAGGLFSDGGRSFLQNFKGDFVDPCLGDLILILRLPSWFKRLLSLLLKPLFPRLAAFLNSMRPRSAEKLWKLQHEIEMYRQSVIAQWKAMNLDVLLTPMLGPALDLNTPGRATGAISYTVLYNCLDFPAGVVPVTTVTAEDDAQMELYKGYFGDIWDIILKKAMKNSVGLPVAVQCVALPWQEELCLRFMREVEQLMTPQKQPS
In short: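 Rat whole-brain homogenate (50 ug protein/sample) in 50 mM TRIS pH 7.4, 0.05 % fatty acid free BSA; inhibitor pre-incubated 10 min, then 1 uM unlabelled AEA plus 0.6 nM [3H]-AEA added for 30 min at 37°C. Stopped with cold 1:1 CHCl3/MeOH; aqueous phase counted.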

| Structure (SMILES) | IC50 [1] [µM] | IC50 [2] [µM] | IC50 ([3]; read-out: IC50) [µM] | IC50 [3] |
| --- | --- | --- | --- | --- |
| C[C@H](C(=O)O)c1ccc2c(c1)[nH]c1ccc(Cl)cc12 | 5.6 | – | – | – |
| C[C@@H](C(=O)O)c1ccc2c(c1)[nH]c1ccc(Cl)cc12 | > 100 | – | – | – |
| C[C@H](C(=O)O)c1ccc2c3cc(Cl)ccc3n(C(=O)c3ccc(Cl)cc3)c2c1 | 45 | 46.5 | > 100 | – |
| C[C@@H](C(=O)O)c1ccc2c3cc(Cl)ccc3n(C(=O)c3ccc(Cl)cc3)c2c1 | > 100 | > 100 | 14.9 | – |
| C[C@H](C(=O)O)c1ccc2c3cc(Cl)ccc3n(C(=O)c3cocn3)c2c1 | 4.1 | 2.5 | > 100 | – |
| C[C@@H](C(=O)O)c1ccc2c3cc(Cl)ccc3n(C(=O)c3cocn3)c2c1 | > 100 | > 100 | 53.2 | – |
| CC(C(=O)O)c1ccc2c3cc(Cl)ccc3n(C(=O)c3ccc(F)cc3)c2c1 (racemic) | > 100 | > 100 | 30.9 | – |
| COc1ccc(C(=O)n2c3ccc(Cl)cc3c3ccc(C(C)C(=O)O)cc32)cc1 (racemic) | > 100 | > 100 | 10.6 | – |
| CC(C(=O)O)c1ccc2c3cc(Cl)ccc3n(C(=O)c3cccc(Cl)c3)c2c1 (racemic) | > 100 | > 100 | 20.1 | – |
| CC(C(=O)O)c1ccc2c3cc(Cl)ccc3n(C(=O)c3ccccc3Cl)c2c1 (racemic) | > 100 | > 100 | 59.6 | – |
| CC(C(=O)O)c1ccc2c3cc(Cl)ccc3n(C(=O)c3ccc(Cl)c(Cl)c3)c2c1 (racemic) | > 100 | > 100 | > 100 | – |
| CC(C(=O)O)c1ccc2c3cc(Cl)ccc3n(C(=O)c3cocn3)c2c1 (racemic) | 30 | 27.8 | 84.8 | – |
| CC(C(=O)O)c1ccc2c3cc(Cl)ccc3n(C(=O)c3cnc[nH]3)c2c1 (racemic) | 12.8 | > 100 | 5.6 | – |
| CC(C(=O)O)c1ccc2c3cc(Cl)ccc3n(C(=O)c3cscn3)c2c1 (racemic) | > 100 | > 100 | > 100 | – |
| CCCCCCNC(=O)n1c2ccc(Cl)cc2c2ccc(C(C)C(=O)O)cc21 (racemic) | > 100 | > 100 | 3.2 | – |
| CNC(=O)n1c2ccc(Cl)cc2c2ccc(C(C)C(=O)O)cc21 (racemic) | > 100 | > 100 | > 100 | – |
| CCCCNC(=O)n1c2ccc(Cl)cc2c2ccc(C(C)C(=O)O)cc21 (racemic) | > 100 | > 100 | > 100 | – |
| CCCCCCCCNC(=O)n1c2ccc(Cl)cc2c2ccc(C(C)C(=O)O)cc21 (racemic) | 15.4 | > 100 | 26.8 | – |
| CC(C(=O)O)c1ccc2c3cc(Cl)ccc3n(C(=O)Nc3ccc(Cl)cc3)c2c1 (racemic) | 41.3 | > 100 | 102 | – |
| CCCCCCN(C)C(=O)n1c2ccc(Cl)cc2c2ccc(C(C)C(=O)O)cc21 (racemic) | > 100 | > 100 | > 100 | – |
| CC(C(=O)O)c1ccc2c3cc(Cl)ccc3n(C(=O)NC3CCCCC3)c2c1 (racemic) | > 100 | > 100 | > 100 | – |
| CCCCCCOC(=O)n1c2ccc(Cl)cc2c2ccc(C(C)C(=O)O)cc21 (racemic) | 17.2 | > 100 | 31.6 | – |
| CC(=O)n1c2ccc(Cl)cc2c2ccc(C(C)C(=O)O)cc21 (racemic) | > 100 | > 100 | > 100 | – |
| CC(C(=O)O)c1ccc2c3cc(Cl)ccc3n(C(=O)c3ccccc3)c2c1 (racemic) | > 100 | > 100 | 25.4 | – |
| CC(C(=O)O)c1ccc2c3cc(Cl)ccc3n(C(=O)c3ccc(Cl)cc3)c2c1 (racemic) | 74.3 | 72.3 | 22 | – |
| CC(C(=O)O)c1ccc2c(c1)[nH]c1ccc(Cl)cc12 (racemic) [CARPROFEN] | 22.3 | – | – | – |
| CC(C)Cc1ccc(C(C)C(=O)O)cc1 (stereo not drawn) [IBUPROFEN] | – | – | – | Not Active |
